Tests used:
[1] = system: P-glycoprotein 1 Abcb1a (Mus musculus); test: Inhibition of 2',3'-(2,2,5,5,-tetramethyl-3-pyrroline-l-oxyl-3-carboxylic acid ester)ATP interaction with mouse MDR3 P-gp expressed in Escherichia coli BL21 (DE3) assessed as reduction in ATP binding from 2 to 1 of nucleotide to mol of protein by ESR analysis (reference value: 1.8 +/- 0.1)
[2] = target: T1, P-glycoprotein (ABCB1, mouse MDR3) ATPase (Mus musculus, UniProt P21447); test: Inhibition of verampil-stimulated ATPase hydrolysis in recombinant mouse MDR3 expressed in Pichia pastoris measured after 30 mins in presence of NADH by coupled enzyme assay (reference value: 100 +/- 8 %); design: scale not given: the % may be the effect or the level left; conditions: recombinant mouse MDR3 (P-gp) expressed in Pichia pastoris
T1 sequence (P21447 whole entry): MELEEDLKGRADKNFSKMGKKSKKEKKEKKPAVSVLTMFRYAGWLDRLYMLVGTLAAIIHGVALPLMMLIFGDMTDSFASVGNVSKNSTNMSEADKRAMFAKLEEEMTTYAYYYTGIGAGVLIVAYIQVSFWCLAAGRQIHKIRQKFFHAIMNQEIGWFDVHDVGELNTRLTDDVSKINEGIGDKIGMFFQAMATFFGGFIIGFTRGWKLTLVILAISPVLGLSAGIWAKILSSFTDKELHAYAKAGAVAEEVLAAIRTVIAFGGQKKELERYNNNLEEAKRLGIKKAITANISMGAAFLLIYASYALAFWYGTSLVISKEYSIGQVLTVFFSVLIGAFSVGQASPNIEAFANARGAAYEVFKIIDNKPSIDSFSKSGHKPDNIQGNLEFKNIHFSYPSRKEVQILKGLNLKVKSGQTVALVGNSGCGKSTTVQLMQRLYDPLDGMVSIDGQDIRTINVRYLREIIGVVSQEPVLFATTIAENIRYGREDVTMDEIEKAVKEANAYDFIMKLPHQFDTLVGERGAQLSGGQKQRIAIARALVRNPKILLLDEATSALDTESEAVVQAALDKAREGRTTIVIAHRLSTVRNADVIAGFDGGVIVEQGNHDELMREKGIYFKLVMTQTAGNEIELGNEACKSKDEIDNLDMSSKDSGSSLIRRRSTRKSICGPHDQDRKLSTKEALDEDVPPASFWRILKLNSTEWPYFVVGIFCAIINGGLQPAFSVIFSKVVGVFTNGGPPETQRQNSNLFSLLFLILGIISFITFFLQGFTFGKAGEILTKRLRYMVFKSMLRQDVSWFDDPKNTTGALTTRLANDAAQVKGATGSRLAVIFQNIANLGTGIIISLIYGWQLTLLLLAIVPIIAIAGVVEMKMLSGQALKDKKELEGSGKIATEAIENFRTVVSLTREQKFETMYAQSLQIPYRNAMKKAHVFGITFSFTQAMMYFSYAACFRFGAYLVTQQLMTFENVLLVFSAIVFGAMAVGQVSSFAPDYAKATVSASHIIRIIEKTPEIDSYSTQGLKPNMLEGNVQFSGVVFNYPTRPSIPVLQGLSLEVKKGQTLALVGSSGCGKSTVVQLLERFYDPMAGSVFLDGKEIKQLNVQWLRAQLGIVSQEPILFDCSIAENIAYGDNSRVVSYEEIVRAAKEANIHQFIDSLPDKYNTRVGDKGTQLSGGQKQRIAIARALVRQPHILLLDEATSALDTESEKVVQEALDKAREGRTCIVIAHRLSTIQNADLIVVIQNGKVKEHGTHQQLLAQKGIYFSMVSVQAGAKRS

[3] = target: T2, ATP-dependent translocase ABCB1 (Homo sapiens, UniProt P08183); test: Reversal of P-gp mediated multidrug resistance in human DU145-TxR cells overexpressing P-gp assessed as potentiation of paclitaxel-induced cytotoxicity by measuring fold reduction paclitaxel IC50 at 7 uM after 48 hrs by MTT assay relative to parent compound; type: cell-based
T2 sequence (P08183 whole entry): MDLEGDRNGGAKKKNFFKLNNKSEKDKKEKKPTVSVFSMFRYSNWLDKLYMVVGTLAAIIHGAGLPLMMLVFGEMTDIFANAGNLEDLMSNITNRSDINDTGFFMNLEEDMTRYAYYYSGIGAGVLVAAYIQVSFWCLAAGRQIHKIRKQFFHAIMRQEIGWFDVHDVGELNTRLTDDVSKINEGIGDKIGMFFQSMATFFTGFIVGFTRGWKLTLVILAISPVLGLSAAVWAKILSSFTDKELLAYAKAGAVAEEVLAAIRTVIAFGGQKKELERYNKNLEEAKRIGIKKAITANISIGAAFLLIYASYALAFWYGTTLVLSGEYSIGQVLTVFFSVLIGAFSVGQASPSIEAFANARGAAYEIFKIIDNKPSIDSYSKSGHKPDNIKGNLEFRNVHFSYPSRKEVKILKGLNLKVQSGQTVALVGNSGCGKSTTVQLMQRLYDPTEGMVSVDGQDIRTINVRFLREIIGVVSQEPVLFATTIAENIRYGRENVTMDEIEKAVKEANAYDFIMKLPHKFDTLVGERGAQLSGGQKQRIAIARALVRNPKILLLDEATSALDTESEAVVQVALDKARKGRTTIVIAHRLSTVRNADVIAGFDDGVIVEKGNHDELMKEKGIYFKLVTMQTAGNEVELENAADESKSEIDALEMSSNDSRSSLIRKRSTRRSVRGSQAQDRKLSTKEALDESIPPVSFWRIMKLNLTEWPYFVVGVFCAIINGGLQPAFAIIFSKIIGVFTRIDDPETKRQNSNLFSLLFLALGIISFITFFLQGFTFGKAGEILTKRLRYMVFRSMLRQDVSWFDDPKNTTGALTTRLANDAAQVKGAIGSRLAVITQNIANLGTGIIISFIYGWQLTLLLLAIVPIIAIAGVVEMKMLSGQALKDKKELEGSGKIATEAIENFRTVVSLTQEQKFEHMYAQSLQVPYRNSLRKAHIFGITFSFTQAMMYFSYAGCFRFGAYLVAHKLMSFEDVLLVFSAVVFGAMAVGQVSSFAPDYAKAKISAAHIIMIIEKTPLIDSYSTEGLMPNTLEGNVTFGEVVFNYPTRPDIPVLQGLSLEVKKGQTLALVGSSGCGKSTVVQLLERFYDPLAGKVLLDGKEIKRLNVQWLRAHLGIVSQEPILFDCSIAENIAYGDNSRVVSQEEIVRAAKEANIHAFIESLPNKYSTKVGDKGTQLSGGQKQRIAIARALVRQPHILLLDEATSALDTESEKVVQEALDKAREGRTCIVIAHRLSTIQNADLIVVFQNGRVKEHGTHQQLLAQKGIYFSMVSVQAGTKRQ
Procedure, shortened: (§1)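 DU145TXR cells seeded at 3000 per well, 24 h later treated 48 h with paclitaxel alone or with 3, 5, 7 or 10 μM inhibitor in complete medium (DMSO vehicle). MTT 4 h, formazan dissolved in DMSO, A570 read, background subtracted, viability relative to DMSO. IC50 by four-parameter nonlinear fit; eight replicates, at least two experiments. Fold values compare paclitaxel alone or with parent inhibitor.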

[4] = target: P-glycoprotein 1 Abcb1a (Mus musculus); test: Inhibition of spin-labelled adenine nucleotide interaction with mouse MDR3 P-gp expressed in Escherichia coli BL21 (DE3) assessed as apparent dissociation constant by ESR analysis (reference value: 36.5 +/- 3.6 uM)
[5] = target: T2, ATP-dependent translocase ABCB1; test: Reversal of P-gp mediated multidrug resistance in human DU145-TxR cells overexpressing P-gp assessed as potentiation of paclitaxel-induced cytotoxicity by measuring fold reduction paclitaxel IC50 at 10 uM after 48 hrs by MTT assay relative to paclitaxel alone; type: cell-based
Procedure, shortened: as §1

[6] = target: T2, ATP-dependent translocase ABCB1; test: Reversal of P-gp mediated multidrug resistance in human DU145-TxR cells overexpressing P-gp assessed as potentiation of paclitaxel-induced cytotoxicity by measuring fold reduction paclitaxel IC50 at 5 uM after 48 hrs by MTT assay relative to paclitaxel alone; type: cell-based
Procedure, shortened: as §1

[7] = target: T3, P-glycoprotein (ABCB1, MDR1) ATPase (Homo sapiens, UniProt P08183); test: Inhibition of verampil-stimulated ATPase hydrolysis in recombinant human MDR1 expressed in Pichia pastoris measured after 30 mins in presence of NADH by coupled enzyme assay (reference value: 100 +/- 6 %); design: scale not given: the % may be the effect or the level left; conditions: recombinant human MDR1 (P-gp) expressed in Pichia pastoris
T3 sequence (P08183 whole entry): as above

[8] = target: T2, ATP-dependent translocase ABCB1; test: Ratio of inhibition of P-gp overexpressed in human DU145-TxR cells assessed as increase in intracellular compound accumulation after 2.5 hrs in presence of tariquidar by LC-MS/MS analysis to Inhibition of P-gp overexpressed in human DU145-TxR cells assessed as decrease in intracellular compound accumulation after 2.5 hrs in absence of tariquidar by LC-MS/MS analysis; type: cell-based
Procedure, shortened: (§2)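 P-gp-overexpressing DU145TXR cells exposed to test compounds with or without tariquidar. Intracellular compound measured by LC–MS/MS, with daunorubicin as a transported-substrate control. Ratio is accumulation with tariquidar divided by accumulation without.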

[9] = target: T2, ATP-dependent translocase ABCB1; test: Reversal of P-gp mediated multidrug resistance in human DU145-TxR cells overexpressing P-gp assessed as potentiation of paclitaxel-induced cytotoxicity by measuring fold reduction paclitaxel IC50 at 5 uM after 48 hrs by MTT assay relative to parent compound; type: cell-based
Procedure, shortened: as §1

[10] = target: T2, ATP-dependent translocase ABCB1; test: Reversal of P-gp mediated multidrug resistance in human DU145-TxR cells overexpressing P-gp assessed as potentiation of paclitaxel-induced cytotoxicity by measuring fold reduction paclitaxel IC50 at 10 uM after 48 hrs by MTT assay relative to parent compound; type: cell-based
Procedure, shortened: as §1

[11] = target: T2, ATP-dependent translocase ABCB1; test: Inhibition of P-gp overexpressed in human DU145-TxR cells assessed as increase in cellular accumulation of calcein AM at 2 uM pretreated followed by calcein AM addition by fluorescence imaging analysis; type: cell-based
Procedure, shortened: (§3)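 Confluent DU145TXR monolayers in phenol red-free RPMI 1640 given 2 μM inhibitor (DMSO vehicle) and 1 μg mL−1 calcein AM, either added together or after a 6 h inhibitor-only preincubation at 37 °C. Calcein fluorescence (ex 485 / em 535 nm) read over 60 min at 20 min intervals. Six replicates, at least two independent experiments.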

[12] = target: T2, ATP-dependent translocase ABCB1; test: Reversal of P-gp mediated multidrug resistance in human DU145-TxR cells overexpressing P-gp assessed as potentiation of paclitaxel-induced cytotoxicity by measuring fold reduction paclitaxel IC50 at 3 uM after 48 hrs by MTT assay relative to parent compound; type: cell-based
Procedure, shortened: as §1

[13] = target: T2, ATP-dependent translocase ABCB1; test: Reversal of P-gp mediated multidrug resistance in human DU145-TxR cells overexpressing P-gp assessed as potentiation of paclitaxel-induced cytotoxicity by measuring fold reduction paclitaxel IC50 at 3 uM after 48 hrs by MTT assay relative to paclitaxel alone; type: cell-based
Procedure, shortened: as §1

[14] = target: T1, P-glycoprotein (ABCB1, mouse MDR3) ATPase; test: Stimulation of basal ATPase hydrolysis in recombinant mouse MDR3 expressed in Pichia pastoris measured after 30 mins in presence of NADH by coupled enzyme assay (reference value: 100 +/- 7 %); design: scale not given: the % may be the effect or the level left; conditions: recombinant mouse MDR3 (P-gp) expressed in Pichia pastoris, read-out: Activity
[15] = target: T3, P-glycoprotein (ABCB1, MDR1) ATPase; test: Basal ATPase hydrolysis in recombinant human MDR1 expressed in Pichia pastoris measured after 30 mins in presence of NADH by coupled enzyme assay (reference value: 100 +/- 5 %); design: scale not given: the % may be the effect or the level left; conditions: recombinant human MDR1 (P-gp) expressed in Pichia pastoris
[16] = target: T2, ATP-dependent translocase ABCB1; test: Inhibition of P-gp overexpressed in human DU145-TxR cells assessed as increase in cellular accumulation of calcein AM at 2 uM preincubated for 6 hrs followed by calcein AM addition by fluorescence imaging analysis; type: cell-based
Procedure, shortened: as §3

[17] = target: T2, ATP-dependent translocase ABCB1; test: Reversal of P-gp mediated multidrug resistance in human DU145-TxR cells overexpressing P-gp assessed as potentiation of paclitaxel-induced cytotoxicity by measuring fold reduction paclitaxel IC50 at 7 uM after 48 hrs by MTT assay relative to paclitaxel alone; type: cell-based
Procedure, shortened: as §1

[18] = target: T1, P-glycoprotein (ABCB1, mouse MDR3) ATPase; test: Stimulation of verampil-mediated ATPase hydrolysis in recombinant mouse MDR3 expressed in Pichia pastoris measured after 30 mins in presence of NADH by coupled enzyme assay (reference value: 100 +/- 8 %); design: scale not given: the % may be the effect or the level left; conditions: recombinant mouse MDR3 (P-gp) expressed in Pichia pastoris, read-out: Activity
[19] = target: T1, P-glycoprotein (ABCB1, mouse MDR3) ATPase; test: Basal ATPase hydrolysis in recombinant mouse MDR3 expressed in Pichia pastoris measured after 30 mins in presence of NADH by coupled enzyme assay (reference value: 100 +/- 7 %); design: scale not given: the % may be the effect or the level left; conditions: recombinant mouse MDR3 (P-gp) expressed in Pichia pastoris
[20] = target: T3, P-glycoprotein (ABCB1, MDR1) ATPase; test: Effect on basal ATPase hydrolysis of recombinant human MDR1 expressed in Pichia pastoris measured after 30 mins in presence of NADH by coupled enzyme assay (reference value: 100 +/- 5 %); design: scale not given: the % may be the effect or the level left; conditions: recombinant human MDR1 (P-gp) expressed in Pichia pastoris, read-out: Activity
[21] = target: T1, P-glycoprotein (ABCB1, mouse MDR3) ATPase; test: Effect on verampil-mediated ATPase hydrolysis of recombinant mouse MDR3 expressed in Pichia pastoris measured after 30 mins in presence of NADH by coupled enzyme assay (reference value: 100 +/- 8 %); design: scale not given: the % may be the effect or the level left; conditions: recombinant mouse MDR3 (P-gp) expressed in Pichia pastoris, read-out: Activity
[22] = target: T2, ATP-dependent translocase ABCB1; test: Inhibition of P-gp overexpressed in human DU145-TxR cells assessed as increase in intracellular compound accumulation after 2.5 hrs in presence of tariquidar by LC-MS/MS analysis; type: cell-based
Procedure, shortened: as §2

[23] = target: T2, ATP-dependent translocase ABCB1; test: Inhibition of P-gp overexpressed in human DU145-TxR cells assessed as decrease in intracellular compound accumulation after 2.5 hrs in absence of tariquidar by LC-MS/MS analysis; type: cell-based
Procedure, shortened: as §2

| SMILES | Activity [1] | Activity at 0.5 h [2] [%] | Kd [4] [µM] | Activity at 0.5 h [7] [%] | Ratio [8] | inhibition (INH) [11] | Activity at 0.5 h [14] [%] | Activity at 0.5 h [15] [%] | inhibition (INH) [16] | Activity at 0.5 h [18] [%] | Activity at 0.5 h [19] [%] | inhibition (INH) [22] | fold change (FC) [3] | fold change (FC) [5] | fold change (FC) [6] | fold change (FC) [9] | fold change (FC) [10] | fold change (FC) [12] | fold change (FC) [13] | fold change (FC) [17] | further results |
| --- | --- | --- | --- | --- | --- | --- | --- | --- | --- | --- | --- | --- | --- | --- | --- | --- | --- | --- | --- | --- | --- |
| Cc1cc(C)c(-c2cc(NC(=O)CSc3cccc(NC(=O)c4cncc(Br)c4)c3)n(-c3ccccc3)n2)cc1C | 1.7 | 62 | 22.8 | 27 | 1.1 | Active | 150 | 72 | Active | – | – | – | 6.6 | 353 | 106 | 9.7 | 3.5 | 11 | 38 | 236 | – |
| Cc1cc(C)c(-c2cc(NC(=O)CSCC(=O)NC34CC5CC(CC(C5)C3)C4)n(-c3ccccc3)n2)cc1C | 1.3 | 41 | 22.9 | 63 | 1 | Not Active | – | 74 | Active | – | 78 | Not Active | 2.8 | 163 | 19 | 1.8 | 1.6 | 2.7 | 9.2 | 101 | inhibition (INH) [23]: Not Active |
| Cc1cc(C)c(-c2cc(NC(=O)CSCC(=O)NC(c3ccccc3)c3ccccc3)n(-c3ccccc3)n2)cc1C | 1.6 | – | 21.6 | 54 | 1.2 | Not Active | 148 | 76 | Active | 116 | – | Not Active | 3.7 | 193 | 38 | 3.5 | 1.9 | 3.9 | 13 | 133 | inhibition (INH) [23]: Not Active |

The next lines start with results.

| Activity [1] | Activity at 0.5 h [2] [%] | Kd [4] [µM] | Activity at 0.5 h [7] [%] | Ratio [8] | inhibition (INH) [11] | Activity at 0.5 h [14] [%] | Activity at 0.5 h [15] [%] | inhibition (INH) [16] | Activity at 0.5 h [18] [%] | Activity at 0.5 h [19] [%] | inhibition (INH) [22] | SMILES | fold change (FC) [3] | fold change (FC) [5] | fold change (FC) [6] | fold change (FC) [9] | fold change (FC) [10] | fold change (FC) [12] | fold change (FC) [13] | fold change (FC) [17] | further results |
| --- | --- | --- | --- | --- | --- | --- | --- | --- | --- | --- | --- | --- | --- | --- | --- | --- | --- | --- | --- | --- | --- |
| 1.6 | – | 22.2 | 40 | 0.9 | Active | – | 70 | Active | 141 | 70 | – | Cc1cc(C)c(-c2cc(NC(=O)CSCC(=O)Nc3ccc4ccccc4c3)n(-c3ccccc3)n2)cc1C | 8.4 | 1060 | 46 | 4.2 | 11 | 4.1 | 14 | 303 | – |
| 1.9 | – | 25.6 | 59 | 1.2 | Active | 355 | – | Active | – | – | Active | Cc1cc(C)c(-c2cc(NC(=O)CSCC(=O)Nc3ccc4ncsc4c3)n(-c3ccccc3)n2)cc1C | 20 | 2118 | 372 | 34 | 27 | 3.7 | 12 | 731 | Activity at 0.5 h [20]: 84%; Activity at 0.5 h [21]: 123% |

Source: ChEMBL document CHEMBL4354820, “Optimizing Targeted Inhibitors of P-Glycoprotein Using Computational and Structure-Guided Approaches” (J Med Chem, 2019)
